DENV2 CPE – inhibitors of DENV2 cytopathic effect. DENV2-infected cells, cytopathic effect rescue, plate reader. CPE inhibition, % at 9.99 µM. hit rate 1.7% among 350,000; in the data active means CPE inhibition above about 20%, passing the limit was not always enough; inconclusive means no clear call, values can overlap the other calls; tested in BHK-21 cells;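 further: 0% = median of neutral control wells and 100% = median of positive control wells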
XiGFP reactiv – activators of X-chromosome reactivation in mouse fibroblasts; XiGFP mouse fibroblasts, % GFP-positive cells imaging, 3 d; cells co-treated with 5-aza-dC sensitizer; scaled so ellipticine positive control = 100%; activation, % at 7.58 µM; hit rate 0.055% among 360,000; AID 743238;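 active means mean normalized replicate activation at least 10% and every replicate at or above 10%; inconclusive means only one of the two criteria met; inactive means mean below 10% and not all replicates reach 10%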;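 further: 0% = median of on-plate neutral control wells and 100% = ellipticine 6 µM median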
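Schedule: 3 d treatment, 15 min room-temperature fixation; system: 68-5-11 XiGFP fibroblast line; buffer or medium: DMEM plus 5-aza-dC sensitizer; control set: ellipticine 6 µM positive control; compound: one concentration, pinned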
S100A4 inh HTS – inhibitors of human S100A4 binding to myosin IIA peptide; S100A4/TAMRA-MyoIIA peptide fluorescence polarization; inhibition, % at 10.7 µM; hit rate 0.14% among 360,000; AID 652163;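 active means mean inhibition of at least 70% across replicates, with every replicate also reaching that level; inconclusive means mean inhibition reaches 70% but some replicates fall short; inactive means mean inhibition below 70%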
Target sequence (P26447 whole entry, looked up): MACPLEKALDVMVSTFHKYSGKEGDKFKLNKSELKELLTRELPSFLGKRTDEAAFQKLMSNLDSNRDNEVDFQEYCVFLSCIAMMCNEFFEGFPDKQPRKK
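Test system – S100A4 monomer (human) · Compound – single-point compound testing · Schedule – 5 min incubation before reading · Probe or stimulus – TAMRA-labelled myosin IIA heavy-chain peptide probe, 5 nM · Benchmarks – neutral control DMSO, positive control TFP · Medium – Calcium-containing HEPES buffer, pH 7.2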
E-sel inducer – E-selectin induction on HUVECs; P16581; HUVEC E-selectin immunofluorescence imaging; normalized: neutral wells 0, TNF-alpha wells 100; activation, % at 7.58 µM; hit rate 0.37% among 260,000;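 active means mean E-selectin-positive cell signal at least 10% of the positive control, reached in at least 60% of replicates, without over 20% cell loss; inconclusive means no rule given, readout overlaps actives, possibly toxicity-flagged; inactive means the rest, including those meeting only one limit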
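Test system – human umbilical vein endothelial cells (HUVEC), E-selectin induction · Input – 3,000 HUVEC seeded per well · Buffer or medium – EGM-2, gelatin · Compound dosing – single-point compound dose · Detection – immunofluorescence imaging · Measure – percent E-selectin-positive cells · Controls – TNF-alpha high, DMSO low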
An asterisk follows results filed as active; ? = inconclusive; / = no result shown; ! = repeats disagree. The list is not random: actives were taken first. Their share in the collection is about 2%.

SMILES	DENV2 CPE	XiGFP reactiv	S100A4 inh HTS	E-sel inducer
C[C@@H]1CN([C@@H](C)CO)C(=O)CCCn2nncc2CO[C@H]1CN(C)C(=O)Nc1ccccc1	30.8*	0.4	-2.9	0.3
Cc1ccc(C2CC(c3ccccc3)n3ncnc3N2)cc1 (stereo not drawn)	4.0	0.3	7.7	-0.1
O=C(C1CCC1)N1CC2(C1)[C@@H](c1ccccc1)[C@@H](CO)N2C(=O)c1cccnc1	0.4	0.3	5.1	0.1
C[C@H]1CCCCO[C@H](CN(C)C(=O)Cc2ccccc2)[C@@H](C)CN([C@@H](C)CO)C(=O)c2cc(NC(=O)NC3CCCCC3)ccc2O1	25.4*	-0.6	/	0.1
COc1ccc(CCN2CC(C(=O)NCC3(O)CCCCC3)CCC2=O)cc1 (stereo not drawn)	-0.4	0.0	-6.7	/
COC(=O)c1ccsc1NC(=O)c1ccccc1	13.3	0.0	2.7	0.0
CO[C@H]1CN(C)C(=O)c2ccc(NS(=O)(=O)CC(F)(F)F)cc2OC[C@H](C)N(Cc2cccnc2)C[C@@H]1C	12.2	0.3	-20.3	-0.1
O=C(C[C@H]1C=C[C@H](NC(=O)NC2CCCCC2)[C@H](CO)O1)NCc1ccc(F)cc1	27.9*	0.0	-1.1	-0.3
O=C(O)c1ccc[n+](Cc2ccc([N+](=O)[O-])cc2)c1	3.9	-0.1	-2.7	0.1
COc1ccc2c3c([nH]c2c1)[C@@H](CO)N(Cc1ccncc1)CC31CCN(CC2CCOCC2)CC1	-0.2	0.0	14.0	0.1
CC=Cc1ccc2n(c1=O)C[C@@H]1[C@@H](CO)[C@H](C(=O)NCC(F)(F)F)[C@H]2N1C(C)=O (mixture of isomers)	76.1*	0.4	8.9	0.1
CCOC(=O)/C(=C/C=C1\Sc2cc(C)c(C)cc2N1CC)C(C)=O	/	16.6*	-40.9	/
O=C(Nc1ccc(F)c(Cl)c1)Nn1cnnc1	76.1*	0.5	-3.3	-1.1
C[C@H]1CN([C@@H](C)CO)C(=O)CCCn2cc(nn2)CO[C@@H]1CN(C)S(=O)(=O)c1ccc(Oc2ccccc2)cc1	34.6*!	0.0	2.5	0.4
CN(Cc1ccncc1)C(=O)[C@@H]1CCCN1C(=O)[C@@H]1CCCN1	-11.5	0.1	-4.6	0.2
Cc1nc2ccc(NC(=O)NC(=O)c3c(Cl)cccc3Cl)cc2o1	-2.6	0.2	-6.3	64.3*
COc1ccccc1NS(=O)(=O)c1cc(NC(=O)C2CCCO2)ccc1C (stereo not drawn)	6.3	-0.1	-1.6	/
C[C@H](CO)N1C[C@H](C)[C@@H](CN(C)S(C)(=O)=O)Oc2ccc(NC(=O)Cc3ccccc3)cc2CC1=O	23.1*	0.1	9.6	3.4
CC(C)c1ccc(NC(=O)COC(=O)c2nn(C)c(=O)c3ccccc23)cc1	-0.2	0.3	-9.1	1.8
OCC[C@H]1C[C@@H](O)[C@H](O)[C@]2(Cc3ccccc3CCO2)O1	47.4*	-0.2	-0.5	0.0
Cc1ccc(C(=O)COC(=O)CN2C(=O)C3CC=CCC3C2=O)cc1C (stereo not drawn)	5.1	0.1	2.4	1.4
O=[N+]([O-])c1cccc(-c2ccn[nH]2)c1	8.0	0.3	-6.1	/
c1ccc(CCNc2nc(-c3ccccn3)nc3ccccc23)cc1	-14.8	25.5*	-3.2	0.1
O=C(c1ccc2c(c1)OCO2)N1CC2(C1)[C@H](c1ccccc1)[C@H](CO)N2C(=O)C1CCC1	5.9	-0.1	3.1	0.3
C[C@H]1CN([C@@H](C)CO)C(=O)Cc2cc(NC(=O)Nc3ccc(F)cc3)ccc2O[C@H]1CN(C)Cc1ccc(C(=O)O)cc1	17.8	-0.1	-32.1	-4.4
CCOC(=O)CC1(C)Sc2ccccc2N1S(=O)(=O)c1ccc(C)cc1 (stereo not drawn)	63.2*	0.0	-4.2	0.5
